Type in all cases: functional, Cercopithecidae
Experiment [1] in a line: Time from injection to 95% recovery of the twitch response at the ED95 dose in male Rhesus monkey. The procedure, abridged: (§1)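 Anesthetized, ventilated male rhesus monkeys received sequential iv bolus doses with extensor digitorum twitch recorded. Onset is injection to peak twitch inhibition. Duration is injection to 95% twitch recovery. Values at the ED95 were read from plots of onset or duration vs dose. Means ± SE across animals.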

A short description of experiment [2]: Dose required for 95% suppression of the twitch response at the extensor digitorum in male Rhesus monkey. In short, it runs like this:
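Adult male rhesus monkeys (8–15 kg) under ketamine (5 mg/kg i.m.) and pentobarbital (2–5 mg/kg iv) induction, then N2O 60%/O2 40%/halothane 0.5–1%, ventilated, core temperature 37–38 °C. Twitch of extensor digitorum was recorded after ≥20 min stable baseline. Sequential iv bolus doses from 0.03 to 6.4 mg/kg. Per-animal ED95 came from log-probability regression of dose vs % block. Other lines give the single dose tested with its % block.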

Experiment [3] is described as follows: Time from injection to peak inhibition of twitch response at the ED95 dose in male Rhesus monkey. In short, it runs like this: as §1
Experiment [4] in a line: Selectivity index is changes in heart rate(cv dose) to the suppression of twitch response (ED95) in male Rhesus monkey. In short, it runs like this: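 Same anesthetized male rhesus preparation, with blood pressure, heart rate and EKG recorded alongside twitch during sequential iv doses up to 6.4 mg/kg. Cardiovascular threshold dose is the dose giving ≥10% change in heart rate or mean arterial pressure. Index = mean threshold dose / mean ED95 (extensor digitorum).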

Where [5] appears, read: Cercopithecidae, read-out: ED95.

In experiment [1], `COc1ccc([C@@H]2c3cc(OC)c(OC)cc3CC[N@@+]2(C)CCCOC(=O)CC(F)(F)C(=O)OCCC[N@+]2(C)CCc3cc(OC)c(OC)cc3[C@H]2Cc2cc(OC)c(OC)c(OC)c2)cc1OC.[Cl-].[Cl-]` came in with a Duration of 3.9 min. Besides, the ED95 in experiment [2] (setting [5]) came to 0.06 mg/kg. This compound also had an Onset in experiment [3] of 55 s.
In turn, `COc1cc2c(cc1OC)[C@H](c1ccc(F)c(F)c1)[N@@+](C)(CCCOC(=O)/C=C(\Cl)C(=O)OCCC[N@+]1(C)CCc3cc(OC)c(OC)cc3[C@H]1Cc1cc(OC)c(OC)c(OC)c1)CC2.[Cl-].[Cl-]` yielded a Duration in experiment [1] of 4.7 min. Besides, the ED95 in experiment [2] (setting [5]) was determined as 0.09 mg/kg. For the same compound, the Onset in experiment [3] was found to be 72 s. The Selectivity index in experiment [4] came out at 18.
For the compound `COc1cc2c(cc1OC)C(Cc1cc(OC)c(OC)c(OC)c1)[N@+](C)(CCCOC(=O)/C(Cl)=C/C(=O)OCCC[N@+]1(C)CCc3cc(OC)c(OC)cc3[C@H]1Cc1cc(OC)c(OC)c(OC)c1)CC2.[Cl-].[Cl-]` (stereo not given in full), the Duration in experiment [1] came out at 7.1 min. Also, the ED95 in experiment [2] (setting [5]) worked out at 0.079 mg/kg. Also, in experiment [3], the Onset came out at 96 s. In experiment [4], this compound displayed a Selectivity index of 20.
In turn, `COc1cc2c(cc1OC)[C@H](c1cc(OC)c(OC)c(OC)c1)[N@@+](C)(CCCOC(=O)CCCCCCC(=O)OCCC[N@+]1(C)CCc3cc(OC)c(OC)cc3[C@H]1Cc1cc(OC)c(OC)c(OC)c1)CC2.[Cl-].[Cl-]` showed a Duration in experiment [1] of 10.9 min. Moreover, the ED95 in experiment [2] (setting [5]) came to 0.067 mg/kg. The Onset in experiment [3] is on record as 117 s. The Selectivity index in experiment [4] came out at 12.
With `COc1cc2c(cc1OC)[C@H](c1cc(OC)c(OC)c(OC)c1)[N@@+](C)(CCCOC(=O)CC(F)(F)C(=O)OCCC[N@+]1(C)CCc3cc(OC)c(OC)c(OC)c3[C@H]1Cc1cc(OC)c(OC)c(OC)c1)CC2.[Cl-].[Cl-]`, the Duration in experiment [1] came out at 14 min. The ED95 in experiment [2] (setting [5]) worked out at 0.04 mg/kg. In experiment [3], this compound had an Onset of 217 s. This compound displayed a Selectivity index in experiment [4] of 60.
Regarding `COc1cc2c(cc1OC)[C@H](c1cc(OC)c(OC)c(OC)c1)[N@@+](C)(CCCOC(=O)/C=C(\F)C(=O)OCCC[N@+]1(C)CCc3cc(OC)c(OC)c(OC)c3[C@H]1Cc1cc(OC)c(OC)c(OC)c1)CC2.[Cl-].[Cl-]`, the Duration in experiment [1] is recorded as 10 min. For the same compound, the ED95 in experiment [2] (setting [5]) turned out to be 0.077 mg/kg. Also, the Onset in experiment [3] came out at 85 s. Besides, in experiment [4], the Selectivity index is recorded as 21.
Consider `COc1cc2c(cc1OC)[C@@H](c1cc(OC)c(OC)c(OC)c1)[N@+](C)(CCCOC(=O)/C=C(\Cl)C(=O)OCCC[N@+]1(C)CCc3cc(OC)c(OC)c(OC)c3[C@H]1Cc1cc(OC)c(OC)c(OC)c1)CC2.[Cl-].[Cl-]`, for which the Duration in experiment [1] came to 9.9 min. In addition, the ED95 in experiment [2] (setting [5]) worked out at 0.053 mg/kg. Further, the Onset in experiment [3] was 113 s. Moreover, the Selectivity index in experiment [4] is 15.
As for `COc1cc2c(cc1OC)[C@H](c1cc(OC)c(OC)c(OC)c1)[N@@+](C)(CCCOC(=O)CCCCC(=O)OCCC[N@+]1(C)CCc3cc(OC)c(OC)cc3[C@H]1Cc1cc(OC)c(OC)c(OC)c1)CC2.[Cl-].[Cl-]`, the Duration in experiment [1] turned out to be 13 min. Besides, the ED95 in experiment [2] (setting [5]) was 0.136 mg/kg. The compound further showed an Onset in experiment [3] of 75 s.
As to `COc1cc2c(cc1OC)C(c1cc(OC)c(OC)c(OC)c1)[N@+](C)(CCCOC(=O)/C(Cl)=C/C(=O)OCCC[N@+]1(C)CCc3cc(OC)c(OC)cc3[C@H]1c1cc(OC)c(OC)c(OC)c1)CC2.[Cl-].[Cl-]` (stereo not given in full), the Duration in experiment [1] came out at 5.1 min. In addition, in experiment [2] (setting [5]), the ED95 amounted to 1.79 mg/kg. In experiment [3], this compound displayed an Onset of 46 s. This compound gave a Selectivity index in experiment [4] of 3.6.
In experiment [1], `COc1cc2c(cc1OC)[C@H](c1cc(OC)c(OC)c(OC)c1)N(CCCOC(=O)/C=C(\Cl)C(=O)OCCC[N@+]1(C)CCc3cc(OC)c(OC)cc3[C@H]1Cc1cc(OC)c(OC)c(OC)c1)CC2.Cl.[Cl-]` returned a Duration of 5.4 min. The ED95 in experiment [2] (setting [5]) is 0.87 mg/kg. The same compound displayed an Onset in experiment [3] of 38 s.
In turn, `COc1cc2c(cc1OC)[C@@H](Cc1cc(OC)c(OC)c(OC)c1)[N@+](C)(CCCOC(=O)/C(Cl)=C/C(=O)OCCC[N@+]13CCc4cc(OC)c(OC)cc4[C@H]1c1cc(OC)c(OC)cc1CC3)CC2.[Cl-].[Cl-]` had a Duration in experiment [1] of 5.2 min. In addition, the ED95 in experiment [2] (setting [5]) was determined as 0.078 mg/kg. The compound also had an Onset in experiment [3] of 94 s. Besides, the Selectivity index in experiment [4] is 5.
Compound `COc1cc2c(cc1OC)[C@H](c1cc(OC)c(OC)c(OC)c1)[N@@+](C)(CCCOC(=O)C(F)(F)CC(=O)OCCC[N@+]1(C)CCc3cc(OC)c(OC)cc3[C@H]1Cc1cc(OC)c(OC)c(OC)c1)CC2.[Cl-].[Cl-]` yielded a Duration in experiment [1] of 4.9 min. The ED95 in experiment [2] (setting [5]) came to 0.39 mg/kg. In experiment [3], the Onset is 26 s.
In turn, `COc1cc2c(cc1OC)[C@H](c1cc(OC)c(OC)c(OC)c1)[N@@+](C)(CCCOC(=O)CCCCCCCC(=O)OCCC[N@+]1(C)CCc3cc(OC)c(OC)cc3[C@H]1Cc1cc(OC)c(OC)c(OC)c1)CC2.[Cl-].[Cl-]` showed a Duration in experiment [1] of 9.7 min. In addition, the ED95 in experiment [2] (setting [5]) was 0.17 mg/kg. Besides, the Onset in experiment [3] was found to be 79 s. Besides, in experiment [4], the Selectivity index is reported as 19.
The compound `COc1cc2c(cc1OC)[C@@H](Cc1cc(OC)c(OC)c(OC)c1)[N+](C)(CCCOC(=O)CC/C=C/CCC(=O)OCCC[N+]1(C)CCc3cc(OC)c(OC)cc3[C@H]1Cc1cc(OC)c(OC)c(OC)c1)CC2.[Cl-].[Cl-]` (stereo not given in full) [MIVACURIUM CHLORIDE] returned a Selectivity index in experiment [4] of 24.
The compound `COc1cc2c(cc1OC)[C@H](c1cc(OC)c(OC)c(OC)c1)[N@@+](C)(CCCOC(=O)CCCCCCCCC(=O)OCCC[N@+]1(C)CCc3cc(OC)c(OC)cc3[C@H]1Cc1cc(OC)c(OC)c(OC)c1)CC2.[Cl-].[Cl-]` had a Duration in experiment [1] of 13.5 min. Besides, in experiment [2] (setting [5]), the ED95 came to 0.2 mg/kg. Besides, in experiment [3], the Onset amounted to 110 s.
In experiment [1], `COc1cc2c(cc1OC)[C@H](c1cc(OC)c(OC)c(OC)c1)[N@@+](C)(CCCOC(=O)/C=C(\F)C(=O)OCCC[N@+]1(C)CCc3cc(OC)c(OC)cc3[C@H]1Cc1cc(OC)c(OC)c(OC)c1)CC2.[Cl-].[Cl-]` showed a Duration of 4.4 min. In addition, the ED95 in experiment [2] (setting [5]) amounted to 0.137 mg/kg. This compound had an Onset in experiment [3] of 66 s. This compound also yielded a Selectivity index in experiment [4] of 37.
In the same order, the values of `COc1cc2c(cc1OC)C(c1cc(OC)c(OC)c(OC)c1)[N@+](C)(CCCOC(=O)/C=C/C(=O)OCCC[N@+]1(C)CCc3cc(OC)c(OC)cc3[C@H]1c1cc(OC)c(OC)c(OC)c1)CC2.[Cl-].[Cl-]` (stereo not given in full) are 25.5 min, 1.55 mg/kg, 114 s and 0.65.
In experiment [1], `COc1ccc([C@H]2c3cc(OC)c(OC)cc3CC[N@+]2(C)CCCOC(=O)/C=C(\Cl)C(=O)OCCC[N@+]2(C)CCc3cc(OC)c(OC)cc3[C@H]2Cc2cc(OC)c(OC)c(OC)c2)cc1.[Cl-].[Cl-]` displayed a Duration of 7.4 min. For the same compound, the ED95 in experiment [2] (setting [5]) stood at 0.136 mg/kg. The Onset in experiment [3] was 69 s. In experiment [4], the Selectivity index is 6.
On to `COc1cc2c(cc1OC)[C@H](c1cc(OC)c(OC)c(OC)c1)[N@@+](C)(CCCOC(=O)/C=C(\Cl)C(=O)OCCC[N@+]13CCc4cc(OC)c(OC)c(OC)c4[C@H]1Cc1cc(OC)c(OC)c(OC)c1C3)CC2.[Cl-].[Cl-]`, for which the Duration in experiment [1] worked out at 4.5 min. Besides, the ED95 in experiment [2] (setting [5]) was found to be 0.8 mg/kg. Besides, in experiment [3], the Onset amounted to 28 s.
For `COc1cc(CC2c3cc4c(cc3CC[N@@+]2(C)CCCOC(=O)/C(Cl)=C/C(=O)OCCC[N@+]2(C)CCc3cc5c(cc3[C@H]2Cc2cc(OC)c(OC)c(OC)c2)OCO5)OCO4)cc(OC)c1OC.[Cl-].[Cl-]` (stereo not given in full), the Duration in experiment [1] amounted to 2.4 min. Besides, the ED95 in experiment [2] (setting [5]) came out at 0.62 mg/kg. Also, in experiment [3], the Onset turned out to be 27 s. In addition, the Selectivity index in experiment [4] came to 1.3.
The compound `COc1cc2c(cc1OC)[C@H](c1cc(OC)c(OC)c(OC)c1)[N@@+](C)(CCCOC(=O)/C=C(\Cl)C(=O)OCCC[N@+]1(C)CCc3cc(OC)c(OC)cc3[C@H]1Cc1cc(OC)c(OC)c(OC)c1)CC2.[Cl-].[Cl-]` (stereo in doubt; 24a/24b) [GANTACURIUM CHLORIDE] registered an ED95 in experiment [2] of 0.163 mg/kg. Also, the Selectivity index in experiment [4] worked out at 27.
Take `COc1cc2c(cc1OC)[C@H](c1cc(OC)c(OC)c(OC)c1)[N@@+](C)(CCCOC(=O)/C=C(\Cl)C(=O)OCCC[N@+]1(C)CCc3cc(OC)c(OC)cc3[C@H]1Cc1cc(OC)c(OC)c(OC)c1)CC2.[Cl-].[Cl-]` (stereo in doubt; 24a) [GANTACURIUM CHLORIDE]: the ED95 in experiment [2] was 0.063 mg/kg. Further, the Selectivity index in experiment [4] is 57.
Compound `COc1cc2c(cc1OC)[C@@H](c1cc(OC)c(OC)c(OC)c1)[N@+](C)(CCCOC(=O)/C(Cl)=C/C(=O)OCCC[N@+]1(C)CCc3cc(OC)c(OC)cc3[C@H]1Cc1cc(OC)c(OC)c(OC)c1)CC2.[Cl-].[Cl-]` yielded a Duration in experiment [1] of 3.7 min.
`COc1cc2c(cc1OC)[C@H](c1cc(OC)c(OC)c(OC)c1)[N@@+](C)(CCCOC(=O)/C=C(\Cl)C(=O)OCCC[N@@+]1(C)CCc3cc(OC)c(OC)cc3[C@@H]1c1cc(OC)c(OC)c(OC)c1)CC2.[Cl-].[Cl-]` came in with a Selectivity index in experiment [4] of 1.5.
With `COc1cc2c(cc1OC)[C@H](c1cc(OC)c(OC)c(OC)c1)[N@@+](C)(CCCOC(=O)CCC(F)(F)C(=O)OCCC[N@+]1(C)CCc3cc(OC)c(OC)cc3[C@H]1Cc1cc(OC)c(OC)c(OC)c1)CC2.[Cl-].[Cl-]`, the Duration in experiment [1] is given as 5.7 min. For the same compound, the ED95 in experiment [2] (setting [5]) amounted to 0.22 mg/kg. The same compound gave an Onset in experiment [3] of 48 s.

(Values after ChEMBL document CHEMBL1145796, “Neuromuscular blocking activity and therapeutic potential of mixed-tetrahydroisoquinolinium halofumarates and halosuccinates in rhesus monkeys” (2003).)
